What was measured:
Type in all cases: protein-complex assay
[1] = target: T1, 20S proteasome (Homo sapiens) (UniProt P49721+P20618+P28074+P28062+P28065+P28072+P25786+P25787+P25788+P25789+P28066+P60900+O14818+Q8TAA3+P40306+A5LHX3+P49720+P28070+Q99436); assay: (§1) Activation of human 20S proteosome assessed as increase in 7-amino-4-methylcoumarin release at 30 uM using mixture of chymotrypsin-like Suc-LLVY-AMC, trypsin-like Boc-LRR-AMC and caspase-like Z-LLE-AM fluorogenic peptides as substrates preincubated for 15 mins followed by substrate mixture addition and measured for 1 hr by fluorescence assay relative to control; conditions: filed as activator, time 75.0 min
Method in brief: (§2)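 Purified human 20S proteasome pre-incubated 15 min at 37°C with compound (3, 10 or 30 μM) or DMSO vehicle. Substrate mix then added: Suc-LLVY-AMC, Boc-LRR-AMC and Z-LLE-AMC, 13.3 μM each. AMC fluorescence followed over 1 h. Fold increase in activity calculated against untreated 20S.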

[2] = target: T1, 20S proteasome (Homo sapiens); assay: Activation of human 20S proteosome assessed as concentration required to cause double the proteosome activity using chymotrypsin-like Suc-LLVY-AMC, trypsin-like Boc-LRR-AMC and caspase-like Z-LLE-AM fluorogenic peptides as substrates; conditions: filed as activator
Method in brief: (§3)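 Human 20S proteasome activity measured by AMC fluorescence over time. Each fluorogenic substrate (CT-L Suc-LLVY-AMC, Tryp-L Boc-LRR-AMC, Casp-L Z-LLE-AMC) tested alone and as an equal-amount mixture. Six-point compound titration, 1.25–40 μM, run in triplicate. AC200, the concentration that doubles 20S activity, derived from the concentration-response curves.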

[3] = target: T1, 20S proteasome (Homo sapiens); assay: Activation of human 20S proteosome assessed as fold increase in proteosome activity at 2.3 uM using mixture of chymotrypsin-like Suc-LLVY-AMC, trypsin-like Boc-LRR-AMC and caspase-like Z-LLE-AM fluorogenic peptides as substrates by fluorescence assay relative to control; conditions: filed as activator
[4] = target: T1, 20S proteasome (Homo sapiens); assay: Activation of human 20S proteosome assessed as concentration required to cause double the proteosome activity using chymotrypsin-like Suc-LLVY-AMC fluorogenic peptide as substrate; conditions: filed as activator; method in brief: as §3
[5] = target: T1, 20S proteasome (Homo sapiens); assay: Activation of human 20S proteosome assessed as fold increase in proteosome activity at 8.1 uM using chymotrypsin-like Suc-LLVY-AMC fluorogenic peptide as substrate by fluorescence assay relative to control; conditions: filed as activator
[6] = target: T1, 20S proteasome (Homo sapiens); assay: Activation of human 20S proteosome assessed as concentration required to cause double the proteosome activity using caspase-like Z-LLE-AM fluorogenic peptide as substrate; conditions: filed as activator; method in brief: as §3
[7] = target: T1, 20S proteasome (Homo sapiens); assay: Activation of human 20S proteosome assessed as fold increase in proteosome activity at 5.8 uM using caspase-like Z-LLE-AM fluorogenic peptide as substrate by fluorescence assay relative to control; conditions: filed as activator
[8] = target: T1, 20S proteasome (Homo sapiens); assay: Activation of human 20S proteosome assessed as concentration required to cause double the proteosome activity using trypsin-like Boc-LRR-AMC fluorogenic peptide as substrate; conditions: filed as activator; method in brief: as §3
[9] = target: T1, 20S proteasome (Homo sapiens); assay: Activation of human 20S proteosome assessed as fold increase in proteosome activity at 2.5 uM using trypsin-like Boc-LRR-AMC fluorogenic peptide as substrate by fluorescence assay relative to control; conditions: filed as activator
[10] = target: T1, 20S proteasome (Homo sapiens); assay: as §1, with “3” for “30”; conditions: filed as activator, time 75.0 min; method in brief: as §2
[11] = target: T1, 20S proteasome (Homo sapiens); assay: Activation of human 20S proteosome assessed as fold increase in proteosome activity at 1.3 uM using mixture of chymotrypsin-like Suc-LLVY-AMC, trypsin-like Boc-LRR-AMC and caspase-like Z-LLE-AM fluorogenic peptides as substrates by fluorescence assay relative to control; conditions: filed as activator
[12] = target: T1, 20S proteasome (Homo sapiens); assay: Activation of human 20S proteosome assessed as fold increase in proteosome activity at 10.5 uM using chymotrypsin-like Suc-LLVY-AMC fluorogenic peptide as substrate by fluorescence assay relative to control; conditions: filed as activator
[13] = target: T1, 20S proteasome (Homo sapiens); assay: Activation of human 20S proteosome assessed as fold increase in proteosome activity at 2.8 uM using caspase-like Z-LLE-AM fluorogenic peptide as substrate by fluorescence assay relative to control; conditions: filed as activator
[14] = target: T1, 20S proteasome (Homo sapiens); assay: Activation of human 20S proteosome assessed as fold increase in proteosome activity at 1.7 uM using trypsin-like Boc-LRR-AMC fluorogenic peptide as substrate by fluorescence assay relative to control; conditions: filed as activator
[15] = target: T1, 20S proteasome (Homo sapiens); assay: Induction of human 20S proteosome mediated human alpha-synuclein degradation; conditions: filed as activator, dose 0.5-10 µM
Method in brief: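 Compound pre-incubated with purified human 20S proteasome. Pure human α-synuclein then added and the mix incubated 4 h. Digests resolved and silver stained. α-Synuclein bands quantified using 20S proteasome subunits as loading control, n=3.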

[16] = target: T1, 20S proteasome (Homo sapiens); assay: Activation of human 20S proteosome assessed as fold increase in proteosome activity at 2 uM using mixture of chymotrypsin-like Suc-LLVY-AMC, trypsin-like Boc-LRR-AMC and caspase-like Z-LLE-AM fluorogenic peptides as substrates by fluorescence assay relative to control; conditions: filed as activator
[17] = target: T1, 20S proteasome (Homo sapiens); assay: Activation of human 20S proteosome assessed as fold increase in proteosome activity at 12.9 uM using chymotrypsin-like Suc-LLVY-AMC fluorogenic peptide as substrate by fluorescence assay relative to control; conditions: filed as activator
[18] = target: T1, 20S proteasome (Homo sapiens); assay: Activation of human 20S proteosome assessed as fold increase in proteosome activity at 5.6 uM using caspase-like Z-LLE-AM fluorogenic peptide as substrate by fluorescence assay relative to control; conditions: filed as activator
[19] = target: T1, 20S proteasome (Homo sapiens); assay: Activation of human 20S proteosome assessed as fold increase in proteosome activity at 5 uM using trypsin-like Boc-LRR-AMC fluorogenic peptide as substrate by fluorescence assay relative to control; conditions: filed as activator

For `C=CCN1C(c2ccccc2)=Nc2cc(OC)ccc2C1c1ccccc1` (configuration not stated), the fold change (FC) [1] was 2.3.

In the case of `COc1ccc2c(c1)N=C(c1ccccc1)N(c1ccccc1)C2c1ccccc1` (configuration not stated), the fold change (FC) [1] is reported as 9.5, the AC200 [2] is reported as 2.3 µM and the fold change (FC) [3] is reported as 11.1. For the same compound, the AC200 [4] was 8.1 µM, the fold change (FC) [5] was 6.7 and the AC200 [6] was 5.8 µM. For the same compound, the fold change (FC) [7] was 15.3, the AC200 [8] was 2.5 µM and the fold change (FC) [9] was 15. The Activity [10] was > 200%.

`COc1ccc2c(c1)N=C(C1CCCCC1)N(Cc1ccccc1)C2c1ccccc1` (configuration not stated) showed a fold change (FC) [1] of 6.5.

`COc1ccc2c(c1)N=C(C1CC1)N(Cc1ccccc1)C2c1ccccc1` (configuration not stated) showed a fold change (FC) [1] of 2.7.

For `Cc1ccc2c(c1)N=C(c1ccccc1)N(Cc1ccccc1)C2c1ccccc1` (configuration not stated), the fold change (FC) [1] was 8.1.

With `COc1ccc2c(c1)N=C(c1ccccc1)N(c1cccc3cccnc13)C2c1ccccc1` (configuration not stated) the fold change (FC) [1] was 5.3.

Work on `COc1ccc2c(c1)N=C(c1ccccc1)N(Cc1ccccn1)C2c1ccccc1` (configuration not stated) yielded a fold change (FC) [1] of 2.

`COc1ccc2c(c1)N=C(c1ccccc1)N(CC1CCN(C)CC1)C2c1ccccc1` (configuration not stated) was tested, and the fold change (FC) [1] was 1.2.

In the case of `COc1ccc2c(c1)N=C(c1ccccc1)N(c1ccccn1)C2c1ccccc1` (configuration not stated), the fold change (FC) [1] is reported as 6.9.

`COc1ccc2c(c1)N=C(c1ccccc1)N(C1CCCCC1)C2c1ccccc1` (configuration not stated) gave a fold change (FC) [1] of 6.7.

`COc1ccc2c(c1)N=C(c1ccccc1)N(c1cccnc1)C2c1ccccc1` (configuration not stated) gave a fold change (FC) [1] of 5.9.

`COc1ccc2c(c1)N=C(c1ccccc1)N(C1CCN(C)CC1)C2c1ccccc1` (configuration not stated) was tested, and the fold change (FC) [1] was 1.

In the case of `COc1ccc2c(c1)N=C(c1ccccc1)N(CC1CCOCC1)C2c1ccccc1` (configuration not stated), the fold change (FC) [1] is reported as 1.6.

Compound `c1ccc(CN2C(c3ccccc3)=Nc3ccccc3C2c2ccccc2)cc1` (configuration not stated) has a fold change (FC) [1] of 4.

`COc1ccc2c(c1)N=C(c1ccccc1)N(C1CCN(Cc3ccccc3)CC1)C2c1ccccc1` (configuration not stated) was tested, and the fold change (FC) [1] was 7, the AC200 [2] was 1.3 µM and the fold change (FC) [11] was 5.5. It also gave an AC200 [4] of 10.5 µM, a fold change (FC) [12] of 3.8 and an AC200 [6] of 2.8 µM. The fold change (FC) [13] was 10.6, the AC200 [8] was 1.7 µM and the fold change (FC) [14] was 8.7. The Activity [15] was “Dose-dependent effect” and the Activity [10] was > 200%.

Compound `COc1ccc2c(c1)N=C(C(C)C)N(Cc1ccccc1)C2c1ccccc1` (configuration not stated) has a fold change (FC) [1] of 2.3.

For `COc1ccc2c(c1)N=C(c1ccccc1)N(CC1CCCCC1)C2c1ccccc1` (configuration not stated), the fold change (FC) [1] was 8.2.

`COc1ccc2c(c1)N=C(C)N(Cc1ccccc1)C2c1ccccc1` (configuration not stated) gave a fold change (FC) [1] of 1.8.

With `CCCCCC1=Nc2cc(OC)ccc2C(c2ccccc2)N1Cc1ccccc1` (configuration not stated) the fold change (FC) [1] was 2.8.

In the case of `COc1ccc2c(c1)N=C(c1ccccc1)N(CCc1ccccn1)C2c1ccccc1` (configuration not stated), the fold change (FC) [1] is reported as 2.8.

In the case of `CCCCCCN1C(c2ccccc2)=Nc2cc(OC)ccc2C1c1ccccc1` (configuration not stated), the fold change (FC) [1] is reported as 1.6.

`COc1ccc2c(c1)N=C(c1ccccc1)N(CC#N)C2c1ccccc1` (configuration not stated) was tested, and the fold change (FC) [1] was 2.7.

With `CCCCCc1ccc2c(c1)N=C(c1ccccc1)N(Cc1ccccc1)C2c1ccccc1` (configuration not stated) the fold change (FC) [1] was 2.8.

Work on `COc1ccc2c(c1)N=C(c1ccccc1)N(Cc1ccccc1)C2c1ccccc1` (configuration not stated) yielded a fold change (FC) [1] of 7.9, an AC200 [2] of 2 µM and a fold change (FC) [16] of 10.1. For the same compound, the AC200 [4] was 12.9 µM, the fold change (FC) [17] was 5.6 and the AC200 [6] was 5.6 µM. The fold change (FC) [18] was 13.4, the AC200 [8] was 5 µM and the fold change (FC) [19] was 11.7. For the same compound, the Activity [10] was > 200%.

Reference: ChEMBL document CHEMBL4732168, “Dihydroquinazolines enhance 20S proteasome activity and induce degradation of α-synuclein, an intrinsically disordered protein associated with neurodegeneration” (Bioorg Med Chem Lett, 2021)
